Assay results reported in PubChem BioAssay AID652250 (Vanderbilt Specialized Chemistry Center, 2013).
Calls of active or inactive are those of the source.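 How the source made its calls: active means compounds leaving under half of the peptide-driven platelet calcium rise; inactive means the rest.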

These molecules were tested against Proteinase-activated receptor 4 (Homo sapiens) (UniProt Q96RI0) (assay: PAR4 antagonists in human platelets, cell-based, single concentration, washed platelets, Fluo4 calcium (AID 652250)). Details: PAR4-AP calcium Fluo4 fluorescence.
Proteinase-activated receptor 4 (Homo sapiens), sequence (Q96RI0 whole entry, looked up): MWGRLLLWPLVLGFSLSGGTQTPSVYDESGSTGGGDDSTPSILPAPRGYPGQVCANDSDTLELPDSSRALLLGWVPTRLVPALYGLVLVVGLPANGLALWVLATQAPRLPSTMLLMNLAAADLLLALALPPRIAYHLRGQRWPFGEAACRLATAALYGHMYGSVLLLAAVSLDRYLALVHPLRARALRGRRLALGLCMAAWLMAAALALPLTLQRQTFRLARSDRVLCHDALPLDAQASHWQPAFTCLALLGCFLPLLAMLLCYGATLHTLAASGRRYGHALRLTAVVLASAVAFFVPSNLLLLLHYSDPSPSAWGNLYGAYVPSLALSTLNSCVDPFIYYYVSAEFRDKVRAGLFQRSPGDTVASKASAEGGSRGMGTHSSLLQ
Procedure, shortened: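 System: Fluo4-AM-loaded washed human platelets; Probe or stimulus: 80 µM PAR4-AP; Signal: fluorescence at 480/540 nm, 1 s intervals; Replicates: triplicate wells.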

Q: For `COc1cccc(Cn2cc(-c3ccc(OC)nc3)c3ccccc32)c1`, which IC50 is on record?
A: 14.6 µM

Q: `COc1ccc(-c2cn(Cc3cccc(F)c3)c3ccccc23)cn1` was tested. Which IC50 did it give?
A: 3.85 µM

Same assay, conditions: PAR4-AP calcium Fluo4 fluorescence, at 10 µM, active compounds read low

Q: For `COc1ccc(-n2nc(C(=O)NCCC3=CCCCC3)c3c4ccccc4n(C)c3c2=O)cc1Cl`, which “% of max PAR4-AP calcium response” value is on record?
A: inactive

Q: `COc1ccc2c(c1)c(C(=O)CNc1nccs1)c(C)n2C` was tested. Which “% of max PAR4-AP calcium response” value did it give?
A: inactive

Q: Which “% of max PAR4-AP calcium response” value does the source give for `Cn1cc(CC(=O)NCCCN2CCCC2=O)c2ccccc21` here?
A: inactive

Q: Which “% of max PAR4-AP calcium response” value does the source give for `CCN1CCN(c2ncnc3c2c(-c2ccccc2)cn3-c2ccc(Br)cc2)CC1` here?
A: inactive

Q: How did the “% of max PAR4-AP calcium response” value turn out when `Cn1cc(C(=O)Cc2ccccc2)c2ccccc21` was run?
A: inactive

Q: With `CSc1ncnc2c1c(-c1ccccc1)cn2-c1ccc(F)cc1` as the molecule, how does the “% of max PAR4-AP calcium response” value read?
A: inactive

Q: With `O=C(Cn1cc(C(=O)C(F)(F)F)c2ccccc21)NC1CCCC1` as the molecule, how does the “% of max PAR4-AP calcium response” value read?
A: inactive

Q: `O=C(c1cn(CCOc2ccccc2Cl)c2ccccc12)C(F)(F)F` was tested. Which “% of max PAR4-AP calcium response” value did it give?
A: inactive

Q: `N#Cc1ccc(-c2cn(Cc3ccccc3)c3ccccc23)cc1` was tested. Which “% of max PAR4-AP calcium response” value did it give?
A: inactive

Q: `CCOc1ncc(-c2cn(Cc3ccccc3)c3ccccc23)cn1` was tested. Which “% of max PAR4-AP calcium response” value did it give?
A: inactive

Q: For `O=C(c1cn(CCOc2ccc(Cl)cc2)c2ccc(Br)cc12)C(F)(F)F`, which “% of max PAR4-AP calcium response” value is on record?
A: inactive

Q: How did the “% of max PAR4-AP calcium response” value turn out when `COc1ccc(Br)cc1CNC(=O)CCCc1cn(C)c2ccccc12` was run?
A: inactive

Q: How did the “% of max PAR4-AP calcium response” value turn out when `O=C(c1cn(CCOc2ccc3c(c2)OCO3)c2ccc(Br)cc12)C(F)(F)F` was run?
A: inactive

Q: With `COc1ccc(-n2cc(-c3ccccc3)c3c(=O)[nH]cnc32)cc1` as the molecule, how does the “% of max PAR4-AP calcium response” value read?
A: inactive

Q: How did the “% of max PAR4-AP calcium response” value turn out when `Cn1cc(CC(=O)NCCN2CCOCC2)c2ccccc21` was run?
A: inactive

Q: Which “% of max PAR4-AP calcium response” value does the source give for `Cc1ccc(OCCCn2cc(C(=O)C(F)(F)F)c3ccccc32)cc1` here?
A: inactive

Q: Which “% of max PAR4-AP calcium response” value does the source give for `COc1ccccc1OCCn1cc(C(=S)N2CCCC2)c2ccccc21` here?
A: inactive

Q: How did the “% of max PAR4-AP calcium response” value turn out when `Fc1ccc(Cn2cc(C(=S)N3CCOCC3)c3ccccc32)cc1` was run?
A: inactive

Q: How did the “% of max PAR4-AP calcium response” value turn out when `COc1ccccc1NS(=O)(=O)c1ccc(NC(=O)c2ccc3c(c2)c(C)c(C)n3C)cc1` was run?
A: inactive

Q: `COc1ccc(NCC(O)Cn2c(C)c(C)c3ccccc32)cc1` (stereo unspecified) was tested. Which “% of max PAR4-AP calcium response” value did it give?
A: inactive

Q: With `Cc1cc(OCCn2cc(C(=S)N3CCOCC3)c3ccccc32)ccc1Cl` as the molecule, how does the “% of max PAR4-AP calcium response” value read?
A: inactive

Q: `CCOc1ccc(NC(=O)Cn2cc(C(=O)C(F)(F)F)c3ccccc32)cc1` was tested. Which “% of max PAR4-AP calcium response” value did it give?
A: inactive

Q: How did the “% of max PAR4-AP calcium response” value turn out when `OCCCNc1ncnc2c1c(-c1ccccc1)cn2-c1ccc(F)cc1` was run?
A: inactive

Q: Which “% of max PAR4-AP calcium response” value does the source give for `Fc1ccc(Cn2cc(C(=S)N3CCCC3)c3ccccc32)cc1` here?
A: inactive
